This is an account of results in ChEMBL document CHEMBL1121844, “Synthesis and preliminary antitumor evaluation of 5-iminodoxorubicin” (1981).

Common to all, as to assay type: functional
Experiment [1] relates to L1210. Put plainly: Dose required to inhibit the DNA synthesis in leukemia L1210 cells. Particulars: Mus musculus, read-out: ED50 (the source's name).
Experiment [2] deals with L1210. The experiment in a line: Dose required to inhibit the RNA synthesis in leukemia L1210 cells. The settings on record: Mus musculus, read-out: ED50 (the source's name).
For experiment [3], the system named is Mus musculus. Put plainly: Compound was evaluated for antitumor activity in mice injected intraperitoneal with leukemia P-388 cells, treated on days 5, 9, and 13 th day at 1 mg/kg. The gist of the method:
(§1)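 Mice received leukemia P-388 cells intraperitoneally on day 0. The specified dose was then given ip on days 5, 9 and 13. Read-out was % T/C, the survival time of treated mice relative to untreated controls. A T/C of 120% or more was defined as active.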

In experiment [4] the test system is Mus musculus. The experiment in a line: Compound was evaluated for antitumor activity in mice injected intraperitoneal with leukemia P-388 cells, treated on days 5, 9, and 13 th day at 8 mg/kg. Put shortly: as §1
Experiment [5] deals with Mus musculus. The experiment in a line: Compound was evaluated for antitumor activity in mice injected intraperitoneal with leukemia P-388 cells, treated on days 5, 9, and 13 th day at 16 mg/kg. The gist of the method: as §1
In another experiment the test system is Nucleic Acid. The experiment in a line: Thermal denaturation for stabilization of helical DNA by the compound.
Experiment [6] relates to Mus musculus. Put plainly: Compound was evaluated for antitumor activity in mice injected intraperitoneal with leukemia P-388 cells, treated on days 5, 9, and 13 th day at 2 mg/kg. The gist of the method:
as §1

The species entered for the next experiment is Rattus norvegicus. Put plainly: Compound was evaluated for augmentation of rat liver microsomal oxygen consumption relative to doxorubicin.
The subject of experiment [7] is Mus musculus. Put plainly: Compound was evaluated for antitumor activity in mice injected intraperitoneal with leukemia P-388 cells, treated on days 5, 9, and 13 th day at 4 mg/kg. The gist of the method: as §1
The subject of experiment [8] is Mus musculus. Put plainly: Compound was evaluated for antitumor activity in mice injected intraperitoneal with leukemia P-388 cells, treated on days 5, 9, and 13th day at 5.76 mg/kg. The gist of the method:
as §1

The subject of experiment [9] is Mus musculus. The experiment in a line: Compound was evaluated for antitumor activity in mice injected intraperitoneal with leukemia P-388 cells, treated on days 5, 9, and 13th day at 3.24 mg/kg. Put shortly:
as §1

Experiment [10] deals with Mus musculus. Put plainly: Compound was evaluated for antitumor activity in mice injected intraperitoneal with leukemia P-388 cells, treated on days 5, 9, and 13th day at 1.5 mg/kg. Put shortly:
as §1

For experiment [11], the system named is Mus musculus. Put plainly: Compound was evaluated for antitumor activity in mice injected intraperitoneal with leukemia P-388 cells, treated on days 5, 9, and 13th day at 6 mg/kg. The gist of the method:
as §1

For experiment [12], the system named is Mus musculus. Put plainly: Compound was evaluated for antitumor activity in mice injected intraperitoneal with leukemia P-388 cells, treated on days 5, 9, and 13th day at 5.4 mg/kg. Put shortly:
as §1

Experiment [13] relates to Mus musculus. The experiment in a line: Compound was evaluated for antitumor activity in mice injected intraperitoneal with leukemia P-388 cells, treated on days 5, 9, and 13th day at 3 mg/kg. Put shortly: as §1
The subject of experiment [14] is Mus musculus. The experiment in a line: Compound was evaluated for antitumor activity in mice injected intraperitoneal with leukemia P-388 cells, treated on days 5, 9, and 13 th day at 24 mg/kg. The gist of the method: as §1
The subject of experiment [15] is Mus musculus. Put plainly: Compound was evaluated for antitumor activity in mice injected intraperitoneal with leukemia P-388 cells, treated on days 5, 9, and 13th day at 9.6 mg/kg. The gist of the method: as §1
Experiment [16] concerns Mus musculus. The experiment in a line: Compound was evaluated for antitumor activity in mice injected intraperitoneal with leukemia P-388 cells, treated on days 5, 9, and 13th day at 12 mg/kg. The gist of the method: as §1
Experiment [17] concerns Mus musculus. The experiment in a line: Compound was evaluated for antitumor activity in mice injected intraperitoneal with leukemia P-388 cells, treated on days 5, 9, and 13th day at 16 mg/kg. Put shortly:
as §1

Experiment [18] concerns Mus musculus. Put plainly: Compound was evaluated for antitumor activity in mice injected intraperitoneal with leukemia P-388 cells, treated on days 5, 9, and 13th day at 9 mg/kg. Put shortly:
as §1

For experiment [19], the system named is Mus musculus. The experiment in a line: Compound was evaluated for antitumor activity in mice injected intraperitoneal with leukemia P-388 cells, treated on days 5, 9, and 13th day at 3.46 mg/kg. Put shortly:
as §1

In experiment [20] the test system is Mus musculus. The experiment in a line: Compound was evaluated for antitumor activity in mice injected intraperitoneal with leukemia P-388 cells, treated on days 5, 9, and 13th day at 1.94 mg/kg. The gist of the method:
as §1

Experiment [21] has as its system Mus musculus. The experiment in a line: Compound was evaluated for antitumor activity in mice injected intraperitoneal with leukemia P-388 cells, treated on days 5, 9, and 13th day at 6.25 mg/kg. The gist of the method:
as §1

Experiment [22] has as its system Mus musculus. The experiment in a line: Compound was evaluated for antitumor activity in mice injected intraperitoneal with leukemia P-388 cells, treated on days 5, 9, and 13th day at 12.5 mg/kg. Put shortly:
as §1

For experiment [23], the system named is Mus musculus. Put plainly: Compound was evaluated for antitumor activity in mice injected intraperitoneal with leukemia P-388 cells, treated on days 5, 9, and 13 th day at 50 mg/kg. The gist of the method: as §1
The subject of experiment [24] is Mus musculus. Put plainly: Compound was evaluated for antitumor activity in mice injected intraperitoneal with leukemia P-388 cells, treated on days 5, 9, and 13th day at 25 mg/kg. Put shortly:
as §1

Experiment [25] deals with Mus musculus. Put plainly: Compound was evaluated for antitumor activity in mice injected intraperitoneal with leukemia P-388 cells, treated on days 5, 9, and 13th day at 8 mg/kg. The gist of the method: as §1
The subject of experiment [26] is Mus musculus. The experiment in a line: Compound was evaluated for antitumor activity in mice injected intraperitoneal with leukemia P-388 cells, treated on days 5, 9, and 13th day at 4 mg/kg. Put shortly:
as §1

For experiment [27], the system named is Mus musculus. Put plainly: Compound was evaluated for antitumor activity in mice injected intraperitoneal with leukemia P-388 cells, treated on days 5, 9, and 13th day at 2 mg/kg. The gist of the method:
as §1

A word on the T/C: it is the result in the treated group divided by that in the control group, in per cent. A word on the ΔTm: it is the change in melting temperature against a reference sample. As for `COc1cccc2c1C(=O)c1c(O)c3c(c(O)c1C2=O)C[C@@](O)(C(=O)CO)C[C@@H]3O[C@H]1C[C@H](N)[C@H](O)[C@H](C)O1.Cl` [DOXORUBICIN HYDROCHLORIDE], the EC50 with L1210 [1] amounted to 1.5 µM; in the experiment with L1210 [2], 0.7 µM. The T/C in the experiment on Mus musculus [3] was 123%; in the experiment with Mus musculus [4] it was 162%; in the experiment on Mus musculus [5] it was 125%; in the experiment with Mus musculus [6], 130%; in the experiment with Mus musculus [7] it was 144%. For the same compound, in the experiment on Nucleic Acid, the ΔTm was 13.4 °C. This compound also gave an Augmentation in the experiment filed under Rattus norvegicus of 100%.
As for `COc1cccc2c1C(=N)c1c(O)c3c(c(O)c1C2=O)C[C@@](O)(C(C)=O)C[C@@H]3OC1CC(N)C(O)C(C)O1.Cl` (stereo partly specified), the T/C is 186% in the experiment on Mus musculus [8]; 150% in the experiment on Mus musculus [9]; 126% in the experiment with Mus musculus [10]; 124% in the experiment with Mus musculus [11]; 161% in the experiment on Mus musculus [12]; 130% in the experiment with Mus musculus [13]. Further, the T/C in the experiment with Mus musculus [14] was 126%; with Mus musculus [15], 180%; in the experiment with Mus musculus [16], 116%; in the experiment with Mus musculus [17], 140%; in the experiment on Mus musculus [18], 157%; in the experiment with Mus musculus [19] it was 177%. In the experiment on Mus musculus [20], this compound gave a T/C of 137%. Besides, the results for the EC50 in the experiment with L1210 [1] and in the experiment on L1210 [2] were 1.6 µM and 1.3 µM, respectively. Besides, the ΔTm with Nucleic Acid came to 6.2 °C. Moreover, the Augmentation in the experiment filed under Rattus norvegicus was found to be 8.2%.
Regarding `COc1cccc2c1C(=N)c1c(O)c3c(c(O)c1C2=O)C[C@@](O)(C(=O)CO)C[C@@H]3OC1CC(N)C(O)C(C)O1.Cl` (stereo partly specified), the EC50 is 2 µM with L1210 [1] and 2.1 µM in the experiment on L1210 [2]. The T/C with Mus musculus [21] turned out to be 122%; in the experiment on Mus musculus [22] it was 132%; with Mus musculus [23] it was 173%; with Mus musculus [24], 155%. For the same compound, in the experiment on Nucleic Acid, the ΔTm was found to be 6.9 °C. Further, the Augmentation in the experiment filed under Rattus norvegicus came out at 7.5%.
Take `COc1cccc2c1C(=O)c1c(O)c3c(c(O)c1C2=O)C[C@@](O)(C(C)=O)C[C@@H]3O[C@H]1C[C@H](N)[C@H](O)[C@H](C)O1.Cl` [DAUNORUBICIN HYDROCHLORIDE]: the EC50 was 1 µM in the experiment on L1210 [1] and 0.3 µM in the experiment with L1210 [2]. In addition, the T/C with Mus musculus [25] stood at 129%; in the experiment with Mus musculus [26], 126%; in the experiment with Mus musculus [5], 123%; in the experiment with Mus musculus [27] it was 123%. The Augmentation in the experiment filed under Rattus norvegicus is 109%.
